Laboratory results published in ChEMBL document CHEMBL4387794, “Constituents of the Edible Leaves of Melicope pteleifolia with Potential Analgesic Activity” (J Nat Prod, 2019).
Active and inactive are the calls of the source. The rule behind the calls is not given here.

Legend:
HaCaT [1] = experiment: Antipyretic activity in human HaCaT cells assessed as inhibition of TNFalpha-induced PGE2 production at 50 uM pre-incubated for 2 hrs before TNFalpha stimulation for 24 hrs by ELISA; assay type: functional, cell-based
In short: (§1)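 HaCaT keratinocytes, seeded at 1.5 × 10^5 cells/well and grown overnight, then serum-starved 12 h. Pretreated with compounds for 2 h, then stimulated 24 h with 20 ng/mL TNF-α; unstimulated cells as negative control. Supernatant PGE2 quantified by ELISA, absorbance 450 nm. Means ± SD of three independent experiments.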

HaCaT [2] = experiment: Antipyretic activity in human HaCaT cells assessed as inhibition of TNFalpha-induced PGE2 production at 100 uM pre-incubated for 2 hrs before TNFalpha stimulation for 24 hrs by ELISA; assay type: functional, cell-based; in short: as §1
HaCaT [3] = experiment: Cytotoxicity in human HaCaT cells assessed as reduction in cell viability at 100 uM incubated for 2 4 hrs by MTT assay; assay type: cell-based
In short: (§2)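 MTT viability in HaCaT cells seeded at 10^4 cells/well. After 12 h, compounds added in serum-free medium for 24 h, then MTT 4 h. Formazan dissolved in DMSO, absorbance read at 550 nm. Triplicate wells, experiments repeated at least three times.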

Mus musculus = experiment: Antipyretic activity in ICR mouse assessed as suppression of LPS-induced febrile response measured at 10 mg/kg, po administered 30 mins before LPS injection and measured up to 6 hrs post LPS injection; assay type: functional, organism-based
In short: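 Male 8-week-old ICR mice, 5 per group, reverse 12 h light/dark cycle. Compound suspended in 0.5% carboxymethyl cellulose, given orally 30 min before i.p. LPS (0.5 mg/kg in pyrogen-free PBS). Baseline rectal Tb from six readings over 2 h, then Tb followed to 6 h post-LPS. Each hour compared to LPS group, Student t-test, p < 0.05.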

HaCaT [4] = experiment: Cytotoxicity in human HaCaT cells assessed as reduction in cell viability at 50 uM incubated for 2 4 hrs by MTT assay; assay type: cell-based; in short: as §2
[5] = 50 uM, in the assay text read “at 50 uM” for “at 100 uM”

Row | SMILES | inhibition (HaCaT [1]) | inhibition (HaCaT [2]; 100 uM) | Activity (HaCaT [3]) | Activity (Mus musculus) | inhibition (HaCaT [2]; [5]) | Activity (HaCaT [4])
1 | CC(=O)c1c(O)c([C@@H]2O[C@H](COC(=O)/C=C/c3ccc(O)cc3)[C@@H](O)[C@H](O)[C@H]2O)c(O)c([C@@H]2O[C@H](COC(=O)/C=C/c3ccc(O)cc3)[C@@H](O)[C@H](O)[C@H]2O)c1O | Active | Active | Non-Toxic | – | – | –
2 | CC(=O)c1c(O)c([C@@H]2O[C@H](CO)[C@@H](O)[C@H](O)[C@H]2O)c(O)c2c1O[C@]1(C2)O[C@H](CO)[C@@H](O)[C@H]1O | Active | Active | Non-Toxic | – | – | –
3 | CC(=O)c1c(O)c([C@@H]2O[C@H](CO)[C@@H](O)[C@H](O)[C@H]2O)c(O)c2c1O[C@@]1(C2)O[C@H](CO)[C@@H](O)[C@@H]1O | Active | Active | Non-Toxic | – | – | –
4 | CC(=O)c1c(O)c([C@@H]2O[C@H](CO)[C@@H](O)[C@H](O)[C@H]2O)c(O)c2c1O[C@]1(C2)O[C@H](CO)[C@@H](O)[C@@H]1O | Active | Active | Non-Toxic | – | – | –
5 | COc1cc(/C=C/C(=O)OC[C@H]2O[C@@H](c3c(O)c(C(C)=O)c(O)c([C@@H]4O[C@H](CO)[C@@H](O)[C@H](O)[C@H]4O)c3O)[C@H](O)[C@@H](O)[C@@H]2O)ccc1O | Active | Active | Non-Toxic | – | – | –
6 | CC(=O)c1c(O)c([C@@H]2O[C@H](CO)[C@@H](O)[C@H](O)[C@H]2O)c(O)c([C@@H]2O[C@H](COC(=O)/C=C/c3ccc(O)cc3)[C@@H](O)[C@H](O)[C@H]2O)c1O | Active | Active | Non-Toxic | – | – | –
7 | CC(=O)c1c(O)c([C@@H]2O[C@H](CO)[C@@H](O)[C@H](O)[C@H]2O)c(O)c([C@@H]2O[C@H](CO)[C@@H](O)[C@H](O)[C@H]2O)c1O | Active | Active | Non-Toxic | Active | – | –
8 | CC(=O)c1c(O)c([C@@H]2O[C@H](CO)[C@@H](O)[C@H](O)[C@H]2O)c(O)c2c1O[C@@]1(C2)O[C@H](CO)[C@H](O)[C@@H]1O | Active | Active | Non-Toxic | – | – | –
9 | CC(=O)c1c(O)c([C@@H]2O[C@H](CO)[C@@H](O)[C@H](O)[C@H]2O)c(O)c([C@@H]2O[C@H](COC(=O)[C@H]3[C@H](C(=O)OC[C@H]4O[C@@H](c5c(O)c(C(C)=O)c(O)c([C@@H]6O[C@H](CO)[C@@H](O)[C@H](O)[C@H]6O)c5O)[C@H](O)[C@@H](O)[C@@H]4O)[C@@H](c4ccc(O)cc4)[C@@H]3c3ccc(O)cc3)[C@@H](O)[C@H](O)[C@H]2O)c1O | Active | Active | Non-Toxic | – | – | –
10 | CC(=O)c1c(O)c([C@@H]2O[C@H](CO)[C@@H](O)[C@H](O)[C@H]2O)c(O)c2c1O[C@@]1(C2)O[C@@H](CO)[C@H](O)[C@H]1O | Active | Active | Non-Toxic | – | – | –
11 | CC(=O)Oc1ccccc1C(=O)O | – | Active | – | – | – | –
12 | COc1cc(/C=C/C(=O)OC[C@H]2O[C@@H](c3c(O)c(C(C)=O)c(O)c([C@@H]4O[C@H](COC(=O)/C=C/c5ccc(O)cc5)[C@@H](O)[C@H](O)[C@H]4O)c3O)[C@H](O)[C@@H](O)[C@@H]2O)ccc1O | Active | – | Toxic | – | Active | Non-Toxic
13 | CC(=O)c1c(O)c([C@@H]2O[C@H](CO)[C@@H](O)[C@H](O)[C@H]2O)c(O)c([C@@H]2O[C@H](COC(=O)c3ccccc3)[C@@H](O)[C@H](O)[C@H]2O)c1O | Active | Active | Non-Toxic | – | – | –
14 | COc1cc(/C=C/C(=O)OC[C@H]2O[C@@H](c3c(O)c(C(C)=O)c(O)c([C@@H]4O[C@H](COC(=O)/C=C/c5ccc(O)c(OC)c5)[C@@H](O)[C@H](O)[C@H]4O)c3O)[C@H](O)[C@@H](O)[C@@H]2O)ccc1O | Active | – | Toxic | – | Active | Non-Toxic
